Assays:
Type in all cases: functional
SK-MEL-2 = experiment: Growth inhibition of human SK-MEL-2 cells after 48 hrs by Sulforhodamine B assay; details: SK-MEL-2, 48 h
How it was run: (§1)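 Cells were preincubated 24 h at 37 °C, 5% CO2, and a time-zero plate was TCA-fixed. Five concentrations were made by serial dilution from a DMSO stock (400-fold the top concentration) and incubated 48 h. Adherent cells were fixed with 10% final TCA and suspension cells with 16%. Plates were stained with 0.4% SRB and read at 515 nm. GI50 is the concentration giving 50% reduction in net protein increase versus control.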

Malme-3M [1] = experiment: Growth inhibition of human MALME-3M cells after 48 hrs by Sulforhodamine B assay
How it was run: (§2)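 Five-concentration SRB assay using 10-fold or ½-log serial dilutions from a DMSO stock. Exposure is 48 h at 37 °C in 5% CO2 after 24 h preincubation. TCA fixation is followed by SRB staining and a reading at 515 nm. Percentage growth is computed from time-zero, control and treated absorbances. GI50 is the concentration where [(Ti−Tz)/(C−Tz)]×100 = 50, read from the plot against log concentration.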

U-251 = experiment: Growth inhibition of human U251 cells after 48 hrs by Sulforhodamine B assay; details: U-251, 48 h
How it was run: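 Five-concentration stage in the […]-cell-line panel, using 10-fold or ½-log serial dilutions made from a DMSO stock (400-fold). Cells were preincubated 24 h at 37 °C, then drug-exposed 48 h. A time-zero plate was fixed with TCA at dosing, adherent cells were fixed with cold TCA (10% final), and protein was stained with SRB, absorbance 515 nm. GI50 was where [(Ti−Tz)/(C−Tz)]×100 = 50, from the percent growth vs log concentration plot, expressed as log10 GI50.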

SR [2] = experiment: Growth inhibition of human SR cells after 48 hrs by Sulforhodamine B assay; how it was run: as §1
HL-60(TB) = experiment: Growth inhibition of human HL-60(TB) cells after 48 hrs by Sulforhodamine B assay; details: HL-60, 48 h
How it was run: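 Suspension cells pre-incubated 24 h at 37 °C, 5% CO2 before drug addition, with a time-zero plate fixed then. DMSO stocks diluted in medium with gentamicin to five concentrations (10-fold or ½-log steps); 48 h exposure. Settled cells fixed with TCA (final 16%), stained with SRB, dye dissolved in 10 mM Tris base, read at 515 nm. GI50 solved from [(Ti−Tz)/(C−Tz)]×100 = 50.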

SF-295 [3] = experiment: Growth inhibition of human SF295 cells at 10^-5 M after 48 hrs by Sulforhodamine B assay relative to control; details: SF-295, 48 h, read-out: GI
How it was run: (§3)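 Single-dose primary screen at 10⁻⁵ M across 49 lines. Cells were plated 24 h beforehand, with a TCA-fixed time-zero plate, then exposed 48 h at 37 °C, 5% CO2. Cells were fixed with cold TCA, stained with SRB and read at 515 nm. Percent growth was calculated against time-zero and untreated-control absorbances.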

KM12 = experiment: Growth inhibition of human KM12 cells at 10^-5 M after 48 hrs by Sulforhodamine B assay relative to control; details: KM12, 48 h, read-out: GI
How it was run: (§4)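 Single-dose screen at 10⁻⁵ M. Cells are preincubated 24 h at 37 °C in 5% CO2, then exposed to the compound, diluted from a DMSO stock into medium with gentamicin, for 48 h. Adherent cells are fixed with cold TCA (final 10%) and suspension cells with TCA (final 16%). Cells are stained with 0.4% SRB in 1% acetic acid and bound dye is read at 515 nm. Percent growth inhibition is taken against control wells and time-zero plates.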

NCI-H460 = experiment: Growth inhibition of human NCI-H460 cells at 10^-5 M after 48 hrs by Sulforhodamine B assay relative to control; details: NCI-H460, 48 h, read-out: GI; how it was run: as §3
HOP-92 = experiment: Growth inhibition of human HOP92 cells at 10^-5 M after 48 hrs by Sulforhodamine B assay relative to control; details: HOP-92, 48 h, read-out: GI; how it was run: as §4
CCRF-CEM = experiment: Growth inhibition of human CCRF-CEM cells at 10^-5 M after 48 hrs by Sulforhodamine B assay relative to control; details: read-out: GI; how it was run: as §4
BT-549 = experiment: Growth inhibition of human BT549 cells at 10^-5 M after 48 hrs by Sulforhodamine B assay relative to control; details: BT-549, 48 h, read-out: GI; how it was run: as §4
PC-3 = experiment: Growth inhibition of human PC3 cells at 10^-5 M after 48 hrs by Sulforhodamine B assay relative to control; details: PC-3, 48 h, read-out: GI; how it was run: as §3
SN12C = experiment: Growth inhibition of human SN12C cells at 10^-5 M after 48 hrs by Sulforhodamine B assay relative to control; details: read-out: GI; how it was run: as §3
RXF 393 = experiment: Growth inhibition of human RXF393 cells at 10^-5 M after 48 hrs by Sulforhodamine B assay relative to control; details: RXF 393, 48 h, read-out: GI; how it was run: as §3
CAKI-1 = experiment: Growth inhibition of human CAKI-1 cells at 10^-5 M after 48 hrs by Sulforhodamine B assay relative to control; details: CAKI-1, 48 h, read-out: GI; how it was run: as §4
A498 = experiment: Growth inhibition of human A498 cells at 10^-5 M after 48 hrs by Sulforhodamine B assay relative to control; details: A498, 48 h, read-out: GI; how it was run: as §4
Malme-3M [4] = experiment: Growth inhibition of human MALME-3M cells at 10^-5 M after 48 hrs by Sulforhodamine B assay relative to control; details: read-out: GI; how it was run: as §4
T47D = experiment: Growth inhibition of human T47D cells after 48 hrs by Sulforhodamine B assay; how it was run: as §1
SK-OV-3 = experiment: Growth inhibition of human SKOV3 cells after 48 hrs by Sulforhodamine B assay; details: SK-OV-3, 48 h; how it was run: as §1
[5] = Growth inhibition of human NCI-ADR-RES cells after 48 hrs by Sulforhodamine B assay; how it was run: as §1
OVCAR-4 = experiment: Growth inhibition of human OVCAR4 cells after 48 hrs by Sulforhodamine B assay; details: OVCAR-4, 48 h; how it was run: as §1
SNB-19 = experiment: Growth inhibition of human SNB19 cells after 48 hrs by Sulforhodamine B assay; details: SNB-19, 48 h; how it was run: as §1
SF-295 [6] = experiment: Growth inhibition of human SF295 cells after 48 hrs by Sulforhodamine B assay; details: SF-295, 48 h; how it was run: as §1
HCT-116 = experiment: Growth inhibition of human HCT116 cells after 48 hrs by Sulforhodamine B assay; details: HCT-116, 48 h; how it was run: as §2
SR [7] = experiment: Growth inhibition of human SR cells at 10^-5 M after 48 hrs by Sulforhodamine B assay relative to control; details: read-out: GI; how it was run: as §3

SMILES | GI50 (SK-MEL-2) [µM] | GI50 (U-251) [µM] | GI50 (SR [2]) [µM] | GI50 (HL-60(TB)) [µM] | inhibition of growth at 10 µM (SF-295 [3]) [%] | inhibition of growth at 10 µM (KM12) [%] | inhibition of growth at 10 µM (NCI-H460) [%] | inhibition of growth at 10 µM (CCRF-CEM) [%] | inhibition of growth at 10 µM (BT-549) [%] | inhibition of growth at 10 µM (PC-3) [%] | inhibition of growth at 10 µM (SN12C) [%] | inhibition of growth at 10 µM (CAKI-1) [%] | inhibition of growth at 10 µM (A498) [%] | inhibition of growth at 10 µM (Malme-3M [4]) [%] | GI50 (T47D) [µM] | GI50 (SK-OV-3) [µM] | GI50 [5] [µM] | GI50 (OVCAR-4) [µM] | GI50 (HCT-116) [µM] | inhibition of growth at 10 µM (SR [7]) [%] | other results
O=c1[nH]c(-c2ccncc2)nc2sc3c(c12)CCCCCC3 | > 100 | > 100 | > 100 | > 100 |  |  |  |  |  |  |  |  |  |  |  |  |  |  |  |  | GI50 (Malme-3M [1]): > 100 µM
c1ccc(N2CCN(c3nc(-c4ccccn4)nc4sc5c(c34)CCCCCC5)CC2)cc1 |  |  |  |  | 54.8 | 55 | 46 | 31 | 2.77 | 54 | 28.9 | 45.9 | 38.4 | 7.96 |  |  |  |  |  |  | inhibition of growth at 10 µM (HOP-92): 26.8%; inhibition of growth at 10 µM (RXF 393): 32.2%
c1ccc(-c2nc(N3CCOCC3)c3c4c(sc3n2)CCCCCC4)nc1 | 7.94 |  |  | 4.47 |  |  |  |  |  |  |  |  |  |  | 4.47 | 9.33 | 0.832 | 4.9 | 3.72 |  | GI50 (Malme-3M [1]): 3.31 µM; GI50 (SNB-19): 8.32 µM; GI50 (SF-295 [6]): 3.39 µM
COc1ccc(N2CCN(c3nc(-c4ccncc4)nc4sc5c(c34)CCCCCC5)CC2)cc1 |  |  |  |  | 11.5 | 22.4 | 5.35 |  | -17.1 | 44.5 | 31.8 | 28.8 | 6.97 | -7.69 |  |  |  |  |  |  | inhibition of growth at 10 µM (RXF 393): 17.2%
c1ccc(N2CCN(c3nc(-c4ccncc4)nc4sc5c(c34)CCCCCC5)CC2)cc1 |  |  |  |  | 6.51 | 4.95 | -6.17 |  | -14.1 | 5.9 | -12.2 | 8.66 | 4.79 | -6.19 |  |  |  |  |  | 5.99 | inhibition of growth at 10 µM (HOP-92): 33.3%; inhibition of growth at 10 µM (RXF 393): 0.87%
CN1CCN(c2nc(-c3ccccn3)nc3sc4c(c23)CCCCCC4)CC1 |  |  |  |  | 13.8 | 8.11 | 2.79 | 5.41 | 10.3 | 15.3 | 3.33 | 20 | 34.8 | -0.36 |  |  |  |  |  |  | 
Clc1nc(-c2ccncc2)nc2sc3c(c12)CCCCCC3 |  |  |  |  |  | 0.47 | -2.59 | 23.8 | -2.76 | 0.63 | 4.53 | -4.99 | 37.2 | 7.42 |  |  |  |  |  | 21.4 | 
COc1ccc(N2CCN(c3nc(-c4ccccn4)nc4sc5c(c34)CCCCCC5)CC2)cc1 | 18.2 | 4.27 | 3.16 | 4.07 |  |  |  |  |  |  |  |  |  |  | 6.31 | > 100 | 4.79 | 8.51 | 3.24 |  | 
Clc1nc(-c2ccccn2)nc2sc3c(c12)CCCCCC3 |  |  |  |  |  | 8.45 | 9.1 | 27.6 | 14.9 | 7.81 | 15.1 | 165 | -18.4 | 5.75 |  |  |  |  |  | 33.7 | 
c1cc(-c2nc(N3CCOCC3)c3c4c(sc3n2)CCCCCC4)ccn1 |  |  |  |  | 19.5 | 19.6 | 8.02 | 2.07 | -20.4 | 35.4 | 19.3 | 15.8 | 33.7 | -1.71 |  |  |  |  |  | 24.1 | 
NNc1nc(-c2ccccn2)nc2sc3c(c12)CCCCCC3 | 14.5 | 4.47 | 3.98 | 4.47 |  |  |  |  |  |  |  |  |  |  | 5.01 | 30.9 | 0.457 | 10.5 | 3.55 |  | 
O=c1[nH]c(-c2ccccn2)nc2sc3c(c12)CCCCCC3 | > 100 | 2.14 | 0.871 | 3.39 |  |  |  |  |  |  |  |  |  |  | 5.5 | > 100 | 0.955 | 5.89 | 1.38 |  | 
NNc1nc(-c2ccncc2)nc2sc3c(c12)CCCCCC3 |  |  |  |  | 6.22 | -0.57 | -4.36 | 25.9 | 1.1 | 7.42 | 4.3 | 7.27 | 18.6 | 2.19 |  |  |  |  |  | 15.7 | 
CN1CCN(c2nc(-c3ccncc3)nc3sc4c(c23)CCCCCC4)CC1 | 14.5 | 9.33 | 2.82 | 12.6 |  |  |  |  |  |  |  |  |  |  | 13.5 | 12 | 8.13 | 12.6 | 5.13 |  | 

— ChEMBL document CHEMBL2375304, “Synthesis and anticancer activity of novel 2-pyridyl hexahyrocyclooctathieno[2,3-d]pyrimidine derivatives” (2013)
